Hits are enriched below; roughly 3.5% of the tested compounds scored in any of these assays.
RGS4 inh – inhibitors of human RGS4. actives 0.45% (n = 310,000). HEK293 M3R/RGS4 inducible, Fluo-4 calcium flux; hits give high values; triggered by carbachol at its EC20. B-score at 10 µM. P49798;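 active means B-score, a plate-corrected calcium signal, over three deviations above library mean, with baseline fluorescence within five deviations of library mean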;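 further: RGS4 expression induced by doxycycline in cells with stable M3 receptor; B-score is computed from the integrated fluorescence ratio over baseline after carbachol; higher B-score means a larger calcium signal and so more RGS4 inhibition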
Target sequence (P49798 whole entry, looked up): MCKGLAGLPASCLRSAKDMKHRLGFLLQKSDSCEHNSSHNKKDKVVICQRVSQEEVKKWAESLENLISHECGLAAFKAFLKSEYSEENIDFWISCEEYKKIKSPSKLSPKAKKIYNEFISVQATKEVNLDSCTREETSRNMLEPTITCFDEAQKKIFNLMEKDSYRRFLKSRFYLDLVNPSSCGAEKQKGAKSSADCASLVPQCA
MrgX1 antagonist – blocks BAM8-22 activation of human MrgX1 receptor; MRGX1-HEK293 calcium flux, Fluo-4, BAM8-22 antagonism; hits give low values; Q96LB2; actives 1.3% (n = 310,000); B-score at 10 µM;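 active means calcium-response B-score plate-corrected more than 3 library SD below zero, starting fluorescence within 5 deviations, no agonist response on first addition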;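 further: peak minus trough fluorescence over baseline after final BAM8-22 challenge near maximal dose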
Target sequence (Q96LB2 whole entry, looked up): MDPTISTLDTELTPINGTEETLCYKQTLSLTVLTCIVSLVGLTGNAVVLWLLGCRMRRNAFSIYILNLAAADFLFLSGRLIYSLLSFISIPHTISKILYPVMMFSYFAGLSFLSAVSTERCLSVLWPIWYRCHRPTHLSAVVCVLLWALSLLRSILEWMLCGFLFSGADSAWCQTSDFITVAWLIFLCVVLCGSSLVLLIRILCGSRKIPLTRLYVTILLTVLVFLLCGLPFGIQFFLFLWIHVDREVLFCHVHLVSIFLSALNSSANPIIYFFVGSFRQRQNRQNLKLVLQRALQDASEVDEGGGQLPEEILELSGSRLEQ
RGS4 pot – RGS4 potentiation or activation. actives 0.92% (n = 310,000). HEK293 M3R/inducible RGS4, carbachol calcium flux Fluo4; hits give low values. B-score at 10 µM;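 active means B-score of the integrated calcium signal more than 4 SD below the library mean, with starting fluorescence not abnormally high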;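 further: negative B-score means reduced calcium response which marks RGS4 activation or potentiation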
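test system = M3R-expressing HEK293 line, RGS4 induced by doxycycline | probe or stimulus = carbachol at ECmax as muscarinic agonist stimulus | timing = dye loading 30 min 37 °C, buffer rest 30 min RT | signal = calcium dye Fluo4 fluorescence | evaluation = B score from integrated fluorescence ratio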
MrgX1 ag – agonists of human MrgX1 receptor; B-score at 10 µM; Q96LB2; AID 588627; MrgX1-HEK293 cells, Fluo-4 calcium fluorescence, agonist mode; hits give high values; actives 0.44% (n = 310,000);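 active means calcium response B-score plate-corrected fluorescence ratio at least 3 library SD, with starting fluorescence B-score inside 5 SD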
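Material: MrgX1-expressing HEK293 cells / Dosing: compound as first of three additions / Incubation: overnight seeding, then 1 h dark dye loading / Signal: Fluo-4 NW calcium fluorescence / Evaluation: B-scored fluorescence response ratio / Benchmarks: positive and negative control wells on each plate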
MrgX1 PAM – human MrgX1 positive allosteric modulation, primary screen; actives 0.63% (n = 310,000); B-score at 10 µM; MrgX1-HEK293, Fluo-4 calcium flux, FDSS; hits give high values; Q96LB2;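 active means plate-corrected calcium response at least 3 library SD above typical, normal starting fluorescence, not activating the receptor alone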;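 further: compound read alongside a low EC10 to EC30 dose of BAM8-22 agonist; peak minus trough fluorescence over baseline measured at the second addition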
MrgX1 PAM conf – reconfirmed allosteric activator of human MrgX1 receptor. shares compounds with MrgX1 PAM. actives 13% (n = 1,200). activation (ratio percentage), % at 10 µM. MrgX1-HEK293, Fluo-4 calcium fluorescence, FDSS. AID 602413;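 active means ratio at least 3 SD above the weak peptide control, stable starting fluorescence, no direct agonism earlier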;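 further: compound followed by low BAM8-22 agonist challenge near EC20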
HEK293 Ca flux – activity in parental HEK293 cells lacking MrgX1; AID 624111; shares compounds with MrgX1 antagonist; actives 2% (n = 4,000); fluorescence ratio F(max-min)/F0 at 10 µM; Fluo-4 calcium fluorescence, FDSS;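 active means duplicate-averaged calcium fluorescence ratio at least three times the standard deviation of buffer wells, a nonspecific response in parental cells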
HEK293 Ca counter – counter-screen for MrgX1 allosteric activators: effect in parental HEK293 cells; actives 0.4% (n = 4,000); shares compounds with MrgX1 antagonist; parental HEK293 calcium flux, Fluo-4 fluorescence ratio; hits give high values; fluorescence ratio F(max-min)/F0 at 10 µM;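 active means calcium fluorescence ratio, averaged over duplicates, at least 3 SD of the buffer-well ratio, meaning a nonspecific response in receptor-free cells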;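 further: untransfected parental HEK293 lacking MrgX1 used as counterscreen for MrgX1 allosteric activators; fluorescence change taken during the second addition on a kinetic imager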
HEK293 Ca cntr2 – activity in parental HEK293 cells lacking MrgX1 receptor; shares compounds with MrgX1 antagonist; Fluo-4 calcium fluorescence (FDSS); hits give high values; fluorescence ratio F(max-min)/F0 at 10 µM; actives 8.7% (n = 4,000); AID 624115;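 active means calcium fluorescence ratio at least three times the spread of buffer wells, meaning a non-specific response in parental cells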
Large screens that a line does not name were inactive (follow-up assays come after a bar, where shown).

Cc1ccc(C)c(OCC(=O)Nc2ccccc2N2CCCC2)c1	none
CSCCC(NS(=O)(=O)c1ccc(Cl)cc1)C(=O)O (stereo not given)	MrgX1 PAM 11 | MrgX1 PAM conf inactive | HEK293 Ca flux inactive | HEK293 Ca counter inactive | HEK293 Ca cntr2 inactive
O=C(CCl)Nc1cccc(S(=O)(=O)NC2=NCCC2)c1	MrgX1 PAM 7.9 | MrgX1 PAM conf inactive | HEK293 Ca flux inactive | HEK293 Ca counter inactive | HEK293 Ca cntr2 inactive
CCCSc1cc(NCCOC(C)=O)c([N+](=O)[O-])c2nonc12	none
CN(C)CC[C@@H](c1ccc(Br)cc1)c1ccccn1	none
CC(C)c1ccc(NC(=S)Nc2ccc3[nH]c(=O)[nH]c3c2)cc1	MrgX1 PAM 15 | MrgX1 PAM conf inactive | HEK293 Ca flux inactive | HEK293 Ca counter inactive | HEK293 Ca cntr2 inactive
CCn1ncc(Cl)c1C(=O)Nc1ccc2c(c1)CCC2	none
CSCCC(NS(=O)(=O)c1ccc2c(c1)c(=O)n(C)c(=O)n2C)C(=O)NC1CCN(Cc2ccccc2)CC1 (stereo not given)	none
N=C(N)SCc1ccc(O)c([N+](=O)[O-])c1	none
COC(=O)C(Cc1ccccc1)N1CCS(=O)(=O)CC1 (stereo not given)	none
COc1ccc(OCC(=O)Nc2ccccc2-c2ccccc2)cc1	MrgX1 PAM 12.2 | MrgX1 PAM conf inactive | HEK293 Ca flux inactive | HEK293 Ca counter inactive | HEK293 Ca cntr2 inactive
COc1cccc(NC(=O)NC2(C(=O)N3CCN(C)CC3)CCCCC2)c1	none
CNC(=O)COC(=O)c1cc2c(s1)CCCC2	MrgX1 PAM 12 | MrgX1 PAM conf inactive | HEK293 Ca flux inactive | HEK293 Ca counter inactive | HEK293 Ca cntr2 inactive
Cc1cc(NC2CCCC2)n2nc(C)c(-c3ccccc3)c2n1	MrgX1 PAM 6.8 | MrgX1 PAM conf inactive | HEK293 Ca flux inactive | HEK293 Ca counter inactive | HEK293 Ca cntr2 inactive
Cc1ccc(CN(C)C(=O)C2CCC(=O)N(CCc3ccccc3)C2)o1 (stereo not given)	none (no result: MrgX1 antagonist, MrgX1 ag, MrgX1 PAM)
Cn1c(=O)n(C)c2cc(C(N)=O)ccc21	MrgX1 PAM 15 | MrgX1 PAM conf inactive | HEK293 Ca flux inactive | HEK293 Ca counter inactive | HEK293 Ca cntr2 inactive
COc1cc(/C=C2/C(=N)N3N=C(CC(=O)N4CCOCC4)SC3=NC2=O)ccc1OCc1ccccc1	MrgX1 PAM 19.4 | MrgX1 PAM conf 12.1% | HEK293 Ca flux inactive | HEK293 Ca counter inactive | HEK293 Ca cntr2 inactive
O=C1CN2CCC1C/C2=C\c1ccnc2c(Cl)cccc12 (stereo not given)	none
CCCCc1cc(=O)oc2cc(C)cc(O)c12	none
COC(=O)c1cc(CSc2nc3ccccc3c(=O)n2C)oc1C	none
CCN(CC(=O)Nc1c(F)cccc1F)C(=O)c1ccc(C(F)(F)F)cc1	MrgX1 PAM 8.1 | MrgX1 PAM conf inactive | HEK293 Ca flux inactive | HEK293 Ca counter inactive | HEK293 Ca cntr2 inactive
O=C(NCc1ccccn1)c1cc(Cl)ccc1OCc1ccccc1	MrgX1 PAM 6.9 | MrgX1 PAM conf inactive | HEK293 Ca flux inactive | HEK293 Ca counter inactive | HEK293 Ca cntr2 inactive
CCCCC1=CC2=C(c3ccco3)C(=O)C(C)(OC(=O)c3ccc(OC)cc3)C(=O)C2=CN1Cc1ccc(OC)cc1 (stereo not given)	none (no result: MrgX1 antagonist, MrgX1 ag, MrgX1 PAM)
COc1ccc(N(CCC#N)C(=O)/C(C#N)=C/c2cccs2)cc1	none
Cc1ccc(C(=O)NC2CCCCC2)cc1	none
c1ccc(Cc2c[nH]c3ccccc23)cc1	MrgX1 PAM 6.6 | MrgX1 PAM conf inactive | HEK293 Ca flux inactive | HEK293 Ca counter inactive | HEK293 Ca cntr2 inactive
Cc1ccccc1C(=O)Nc1nnc(SCC(=O)NCc2ccco2)s1	none
N#Cc1c2ccc(OCC(=O)NCc3ccco3)cc2n2ccccc12	none
O=C(NCCCN1CCOCC1)c1ccc(CSc2ccc(Cl)cc2)cc1	MrgX1 PAM 9.06 | MrgX1 PAM conf inactive | HEK293 Ca flux inactive | HEK293 Ca counter inactive | HEK293 Ca cntr2 inactive
CCOC(=O)c1c(-c2ccc(C)o2)csc1N	none
Nc1nc(C(c2ccccc2)c2ccccc2)cs1	MrgX1 PAM 8.7 | MrgX1 PAM conf inactive | HEK293 Ca flux inactive | HEK293 Ca counter inactive | HEK293 Ca cntr2 inactive
COc1ccccc1NC(=S)N(Cc1ccccc1)Cc1ccccn1	MrgX1 PAM 6.58 | MrgX1 PAM conf inactive | HEK293 Ca flux inactive | HEK293 Ca counter inactive | HEK293 Ca cntr2 inactive
Cc1sc2ncnc(N3CCCC(C)C3)c2c1C (stereo not given)	MrgX1 PAM 28 | MrgX1 PAM conf 25% | HEK293 Ca flux inactive | HEK293 Ca counter inactive | HEK293 Ca cntr2 inactive
CC(=O)c1sc2nc(-c3cccs3)ccc2c1N	none
CCOC(=O)C1=C(C)N(CCCC(=O)O)C(=O)NC1c1ccccc1OC(=O)c1cccs1 (stereo not given)	none
O=C1NC(=S)S/C1=C/c1ccc(N2CCOCC2)o1	none
COC(=O)C1(C)NC(c2ccc(O)cc2)C2C(=O)N(c3ccc(C)cc3)C(=O)C21 (stereo not given)	none
CCCc1cc(C(N)=O)c(NC(=O)c2ccoc2C)s1	MrgX1 PAM 8.69 | MrgX1 PAM conf inactive | HEK293 Ca flux inactive | HEK293 Ca counter inactive | HEK293 Ca cntr2 inactive
COc1cc(/C=N/NC(=O)C2c3ccccc3Oc3ccccc32)ccc1O	none
Cc1sc2ncn(C(C)C(=O)OC3CCCCC3)c(=O)c2c1C (stereo not given)	MrgX1 PAM 9.19 | MrgX1 PAM conf inactive | HEK293 Ca flux inactive | HEK293 Ca counter inactive | HEK293 Ca cntr2 inactive
CC(C)C(O)(c1ccccc1)C(CN1CCOCC1)c1ccccc1 (stereo not given)	MrgX1 PAM 8.4 | MrgX1 PAM conf inactive | HEK293 Ca flux inactive | HEK293 Ca counter inactive | HEK293 Ca cntr2 inactive
CCC1=C(OC(=O)N(CC)CC)N2C(=O)OC(=NCCOC)[C@]2(Cc2ccccc2)[C@H]2C1=CC[C@H]1C(=O)NC(=O)[C@H]12	none
O=C(O)C(c1ccccc1)N1C(=O)/C(=C/c2cccs2)SC1=S (stereo not given)	none
NC(=O)c1oc2ccccc2c1NC(=O)CN1CCCCC1	MrgX1 PAM 9.07 | MrgX1 PAM conf 9.3% | HEK293 Ca flux inactive | HEK293 Ca counter inactive | HEK293 Ca cntr2 inactive
Cc1ccc(C(=O)NNC(=O)c2cccc(S(=O)(=O)N3CCN(c4ccccc4)CC3)c2)cc1	none

From PubChem
